{"source": "ChEMBL document CHEMBL1629663", "about": "“Postantibiotic effects of telavancin against 16 gram-positive organisms” (Antimicrob Agents Chemother, 2009)", "type_in_all_cases": "functional", "key": {"Staphylococcus aureus [1]": {"system": "Staphylococcus aureus", "experiment": "Antimicrobial activity against vancomycin-intermediate-, methicillin-resistant Staphylococcus aureus 1287 assessed as time required to induce sub-MIC effect at 0.4 times MIC […] by plate counting method", "in_short": "(§1)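 SME, viable plate count method: no prior drug exposure. About 5 × 10^6 CFU/ml in Mueller-Hinton broth at 35°C received 0.2, 0.3 or 0.4× MIC, alongside a drug-free tube. Counts were taken at the start, then every 2 h until McFarland no. 1 turbidity, as log10 CFU/ml against time. Two separate experiments, each with a new inoculum.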"}, "Staphylococcus aureus [2]": {"system": "Staphylococcus aureus", "experiment": "Antimicrobial activity against vancomycin-susceptible-, methicillin-resistant Staphylococcus aureus ATCC 33591 assessed as time required to induce sub-MIC effect at 0.3 times MIC exposed for 2 hrs by plate counting method", "in_short": "(§2)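 Sub-MIC effect: cultures not preexposed to drug were diluted and handled as in the PA-SME procedure in Mueller-Hinton broth with final 0.2, 0.3 or 0.4× MIC, plus a drug-free control. Viable plate counts were taken every 2 h until McFarland 1 turbidity. Duration was derived from growth curves. Two experiments were run, each with a new inoculum.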"}, "Enterococcus faecium [3]": {"system": "Enterococcus faecium", "experiment": "Antimicrobial activity against Enterococcus faecium HMC 588 assessed as time required to induce post antibiotic sub-MIC effect at 0.4 times MIC […] by plate counting method", "in_short": "(§3)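 Mueller-Hinton broth cultures of about 5 × 10^6 CFU/ml were pre-exposed to telavancin at 10× MIC for 1 h at 35°C, then diluted 1:1,000. Telavancin was re-added to final 0.2, 0.3 or 0.4× MIC, alongside a drug-free tube. Viable counts were taken before exposure, after dilution, then every 2 h until McFarland no. 1 turbidity. Duration comes from log10 CFU/ml-versus-time plots; two separate experiments with fresh inocula.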"}, "Enterococcus faecalis [4]": {"system": "Enterococcus faecalis", "experiment": "Antimicrobial activity against Enterococcus faecalis HMC 571 assessed as time required to induce post antibiotic sub-MIC effect at 0.3 times MIC […] by plate counting method", "in_short": "as §3"}, "Staphylococcus aureus [5]": {"system": "Staphylococcus aureus", "experiment": "Antimicrobial activity against vancomycin-intermediate-, methicillin-resistant Staphylococcus aureus 770 assessed as post-antibiotic effect at 10 times MIC pre-exposed to Telavancin for 1 hr by plate counting method", "in_short": "(§4)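 Viable plate count method in Mueller-Hinton broth. Direct colony suspension inoculum of about 5 × 10^6 CFU/ml was exposed to 10× MIC for 1 h at 35°C in a shaking water bath, then diluted 1:1,000 to remove drug. Counts were taken before exposure, at 0 h, then every 2 h until McFarland no. 1 turbidity. PAE = T − C, the time to a 1 log10 rise versus an unexposed growth control.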"}, "Streptococcus pyogenes": {"system": "Streptococcus pyogenes", "experiment": "Antimicrobial activity against Streptococcus pyogenes HMC 414 assessed as time required to induce post antibiotic sub-MIC effect at 0.4 times MIC […] by plate counting method", "in_short": "as §3"}, "Staphylococcus aureus [6]": {"system": "Staphylococcus aureus", "experiment": "Antimicrobial activity against vancomycin-intermediate-, methicillin-resistant Staphylococcus aureus 1984 by microdilution method"}, "Staphylococcus aureus [7]": {"system": "Staphylococcus aureus", "experiment": "Antimicrobial activity against vancomycin-intermediate-, methicillin-resistant Staphylococcus aureus 770 assessed as time required to induce post antibiotic sub-MIC effect at 0.3 times MIC […] by plate counting method", "in_short": "(§5)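 PAE was first induced with 10× MIC for 1 h at 35°C (inoculum about 5 × 10^6 CFU/ml, Mueller-Hinton broth) and ended by 1:1,000 dilution. Cultures were then split and given 0.2, 0.3 or 0.4× MIC, with one tube left without drug. Viable counts were taken before exposure, after dilution, then every 2 h until McFarland no. 1 turbidity. Two separate experiments, each with a new inoculum.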"}, "Staphylococcus aureus [8]": {"system": "Staphylococcus aureus", "experiment": "Antimicrobial activity against vancomycin-intermediate-, methicillin-resistant Staphylococcus aureus 1287 assessed as time required to induce post antibiotic sub-MIC effect at 0.3 times MIC […] by plate counting method", "in_short": "as §5"}, "Staphylococcus aureus [9]": {"system": "Staphylococcus aureus", "experiment": "Antimicrobial activity against vancomycin-intermediate-, methicillin-resistant Staphylococcus aureus 1984 assessed as post-antibiotic effect at 10 times MIC pre-exposed to Telavancin for 1 hr by plate counting method", "in_short": "as §4"}, "Staphylococcus aureus [10]": {"system": "Staphylococcus aureus", "experiment": "Antimicrobial activity against heterogenous vancomycin-intermediate-, methicillin-resistant Staphylococcus aureus 873 assessed as time required to induce sub-MIC effect at 0.4 times MIC […] by plate counting method", "in_short": "as §1"}, "Staphylococcus aureus [11]": {"system": "Staphylococcus aureus", "experiment": "Antimicrobial activity against vancomycin-susceptible-, methicillin-resistant Staphylococcus aureus 1130 assessed as time required to induce post antibiotic sub-MIC effect at 0.4 times MIC […] by plate counting method", "in_short": "(§6)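 After 1 h preexposure to 10× MIC at 35°C and 1:1,000 dilution, cultures were split, and drug was re-added to final 0.2, 0.3 or 0.4× MIC, with a drug-free tube. Viable counts were taken every 2 h until McFarland 1 turbidity. Duration was derived from log10 CFU/ml versus time curves. Two experiments were run, each with a new inoculum.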"}, "Enterococcus faecalis [12]": {"system": "Enterococcus faecalis", "experiment": "Antimicrobial activity against Enterococcus faecalis ATCC 29212 assessed as time required to induce post antibiotic sub-MIC effect at 0.4 times MIC […] by plate counting method", "in_short": "as §3"}, "Staphylococcus aureus [13]": {"system": "Staphylococcus aureus", "experiment": "Antimicrobial activity against vancomycin-susceptible-, methicillin-resistant Staphylococcus aureus 1306 assessed as time required to induce sub-MIC effect at 0.3 times MIC exposed for 2 hrs by plate counting method", "in_short": "as §2"}, "Enterococcus faecium [14]": {"system": "Enterococcus faecium", "experiment": "Antimicrobial activity against Enterococcus faecium HMC 588 assessed as time required to induce post antibiotic sub-MIC effect at 0.2 times MIC pre-exposed to Telavancin […] by plate counting method", "in_short": "as §3"}, "Staphylococcus aureus [15]": {"system": "Staphylococcus aureus", "experiment": "Antimicrobial activity against heterogenous vancomycin-intermediate-, methicillin-resistant Staphylococcus aureus 618 assessed as time required to induce post antibiotic sub-MIC effect at 0.4 times MIC […] by plate counting method", "in_short": "as §5"}, "Staphylococcus aureus [16]": {"system": "Staphylococcus aureus", "experiment": "Antimicrobial activity against vancomycin-susceptible-, methicillin-resistant Staphylococcus aureus ATCC 33591 assessed as time required to induce post antibiotic sub-MIC effect at 0.3 times MIC […] by plate counting method", "in_short": "as §6"}, "Staphylococcus aureus [17]": {"system": "Staphylococcus aureus", "experiment": "Antimicrobial activity against vancomycin-intermediate-, methicillin-resistant Staphylococcus aureus 555 assessed as time required to induce sub-MIC effect at 0.4 times MIC […] by plate counting method", "in_short": "as §1"}, "Staphylococcus aureus [18]": {"system": "Staphylococcus aureus", "experiment": "Antimicrobial activity against vancomycin-resistant-, methicillin-resistant Staphylococcus aureus 510 assessed as time required to induce sub-MIC effect at 0.2 times MIC exposed for 2 hrs by plate counting method", "in_short": "as §2"}, "Staphylococcus aureus [19]": {"system": "Staphylococcus aureus", "experiment": "Antimicrobial activity against vancomycin-intermediate-, methicillin-resistant Staphylococcus aureus 1984 assessed as time required to induce sub-MIC effect at 0.3 times MIC exposed for 2 hrs by plate counting method", "in_short": "as §1"}, "Streptococcus agalactiae": {"system": "Streptococcus agalactiae", "experiment": "Antimicrobial activity against Streptococcus agalactiae HMC 5 assessed as time required to induce sub-MIC effect at 0.2 times MIC exposed for 2 hrs by plate counting method", "in_short": "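Unexposed Mueller-Hinton broth cultures (about 5 × 10^6 CFU/ml, 35°C) were handled as in the PA-SME set but without the 10× MIC pre-exposure. They were diluted 1:1,000, then given telavancin at final 0.2, 0.3 or 0.4× MIC, with a drug-free control. Viable counts were taken every 2 h until McFarland no. 1 turbidity. Effect duration comes from log10 CFU/ml-time plots; two separate experiments with new inocula.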"}, "Staphylococcus aureus [20]": {"system": "Staphylococcus aureus", "experiment": "Antimicrobial activity against vancomycin-intermediate-, methicillin-resistant Staphylococcus aureus 555 assessed as time required to induce sub-MIC effect at 0.2 times MIC […] by plate counting method", "in_short": "as §1"}}, "data": [{"smiles": "CCCCCCCCCCNCCN[C@@]1(C)C[C@H](O[C@H]2[C@H](Oc3c4cc5cc3Oc3ccc(cc3Cl)[C@@H](O)[C@@H](NC(=O)[C@@H](CC(C)C)NC)C(=O)N[C@@H](CC(N)=O)C(=O)N[C@H]5C(=O)N[C@H]3C(=O)N[C@H](C(=O)N[C@H](C(=O)O)c5cc(O)c(CNCP(=O)(O)O)c(O)c5-c5cc3ccc5O)[C@H](O)c3ccc(c(Cl)c3)O4)O[C@H](CO)[C@@H](O)[C@@H]2O)O[C@@H](C)[C@H]1O", "note": "[TELAVANCIN]", "values": [{"measurement": "PAE", "setting": "Staphylococcus aureus [1]", "value": 0.8, "unit": "h"}, {"measurement": "PAE", "setting": "Staphylococcus aureus [2]", "value": 1.4, "unit": "h"}, {"measurement": "PAE", "setting": "Enterococcus faecium [3]", "value": "> 10", "unit": "h"}, {"measurement": "PAE", "setting": "Enterococcus faecalis [4]", "value": 7.2, "unit": "h"}, {"measurement": "PAE", "setting": "Staphylococcus aureus [5]", "value": 1.6, "unit": "h"}, {"measurement": "PAE", "setting": "Streptococcus pyogenes", "value": "> 10.7", "unit": "h"}, {"measurement": "MIC", "setting": "Staphylococcus aureus [6]", "value": 0.25, "unit": "µg/mL"}, {"measurement": "PAE", "setting": "Staphylococcus aureus [7]", "value": 6.3, "unit": "h"}, {"measurement": "PAE", "setting": "Staphylococcus aureus [8]", "value": 8.6, "unit": "h"}, {"measurement": "PAE", "setting": "Staphylococcus aureus [9]", "value": 0.9, "unit": "h"}, {"measurement": "PAE", "setting": "Staphylococcus aureus [10]", "value": 1, "unit": "h"}, {"measurement": "PAE", "setting": "Staphylococcus aureus [11]", "value": "> 10", "unit": "h"}, {"measurement": "PAE", "setting": "Enterococcus faecalis [12]", "value": "> 10.7", "unit": "h"}, {"measurement": "PAE", "setting": "Staphylococcus aureus [13]", "value": 5.1, "unit": "h"}, {"measurement": "PAE", "setting": "Enterococcus faecium [14]", "value": 1.9, "unit": "h"}, {"measurement": "PAE", "setting": "Staphylococcus aureus [15]", "value": 10.3, "unit": "h"}, {"measurement": "PAE", "setting": "Staphylococcus aureus [16]", "value": "> 10", "unit": "h"}, {"measurement": "PAE", "setting": "Staphylococcus aureus [17]", "value": 4.3, "unit": "h"}, {"measurement": "PAE", "setting": "Staphylococcus aureus [18]", "value": 1.9, "unit": "h"}, {"measurement": "PAE", "setting": "Staphylococcus aureus [19]", "value": 2.6, "unit": "h"}, {"measurement": "PAE", "setting": "Streptococcus agalactiae", "value": 0.2, "unit": "h"}, {"measurement": "PAE", "setting": "Staphylococcus aureus [20]", "value": 0.3, "unit": "h"}]}]}
